The sample as a whole holds a higher share of hits than the screen did.
UPR XBP1 act – activators of adaptive arm of unfolded protein response (XBP1). CHO-XBP1 luciferase reporter, IRE1-XBP1 UPR activation, luminescence; percent of tunicamycin response, DMSO as zero. activation, % at 20 µM. hit rate 0.33% among 330,000. AID 463104;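 active means versus positive control, 20 µM dose yields 30% or more activation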;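 further: 100% = tunicamycin at 10 µg/mL and 0% = DMSO only wells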
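Material: CHO-XBP1 cells stably carrying IRE1-XBP1-driven luciferase reporter | Medium: F12 with 10% serum | Compound dosing: 20 µM single concentration, DMSO 1% | Incubation: Overnight seeding at 37 °C, 6 h compound treatment at 37 °C | Detection: Steady-Glo luminescence read | Read-out basis: % activation of reporter signal versus tunicamycin and DMSO controls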
UCH37 DUB inh – human UCH37 deubiquitinating enzyme inhibition. Q9Y5K5. purified proteasome/UCH37, Ub-AMC cleavage fluorescence. inhibition, % (concentration not given with the values). hit rate 0.33% among 330,000. AID 588478;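 active means mean inhibition over replicate wells above about 20%, limit read from the data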;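 further: 0% = compound-free wells with enzyme and 100% = wells lacking proteasome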
Target sequence (Q9Y5K5 whole entry, looked up): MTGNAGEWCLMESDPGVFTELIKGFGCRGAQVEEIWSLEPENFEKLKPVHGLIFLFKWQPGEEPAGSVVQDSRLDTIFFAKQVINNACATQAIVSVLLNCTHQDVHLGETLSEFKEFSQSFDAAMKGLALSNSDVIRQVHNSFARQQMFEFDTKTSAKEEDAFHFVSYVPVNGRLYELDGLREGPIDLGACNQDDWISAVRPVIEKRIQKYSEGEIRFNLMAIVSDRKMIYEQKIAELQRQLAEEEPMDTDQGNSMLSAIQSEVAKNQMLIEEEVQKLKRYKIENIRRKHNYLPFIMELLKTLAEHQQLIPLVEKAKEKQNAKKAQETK
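System: Proteasome-associated human UCH37 deubiquitinase; Input: 0.15 nM proteasome in added enzyme buffer; Also added: Ub-AMC substrate from 1 µM stock; Incubation: 30 min compound-proteasome preincubation then 25 min substrate reaction, room temperature; Detection: fluorescence, ex 355 nm, em 460 nm; Read-out: % inhibition of Ub-AMC cleavage fluorescence; Benchmarks: no-proteasome and no-compound wells.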
CTSL1 counter – cathepsin L1 inhibition, PFM18AAP counter-screen | recombinant F. hepatica cathepsin L1, Z-Leu-Arg-MCA fluorescence | inhibition, % at 5.96 µM | hit rate 0.49% among 300,000;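 active means inhibition above the mean of all tested compounds plus 3 SD, set per screening campaign, cut at about 17% in these data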;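 further: 0% = plate median of test compound wells and 100% = 1 µM Z-Phe-Ala-diazomethylketone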
UPR CHOP act – activators of apoptotic arm of unfolded protein response (CHOP). CHO-CHOP luciferase reporter, UPR activation, luminescence; percent of tunicamycin response over DMSO baseline. activation, % at 10 µM. hit rate 0.34% among 330,000;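 active means at 10 µM dose, activation of 40% or more, normalized to positive control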;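 further: 100% = tunicamycin at 10 µg/mL and 0% = DMSO alone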
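Assay system: CHO-CHOP cells, stable luciferase reporter of PERK-eIF2a-CHOP signalling / Buffer or medium: F12 plus 10% serum / Compound dosing: one dose, 10 µM in 0.5% DMSO / Times: 6 h compound treatment, 37 °C / Technique: luciferase luminescence / Read-out: % reporter activation, DMSO baseline versus tunicamycin full activation / Benchmarks: tunicamycin and DMSO controls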
CHOP inh – CHOP inhibition in unfolded protein response | CHO-K1 CHOP-promoter luciferase, tunicamycin-induced, 15-18 h | inhibition, % at 10 µM | hit rate 3.8% among 220,000 | AID 2732;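 active means compounds that reduced the stress-induced luciferase reporter signal by more than about 70% of percent inhibition, limit read from the data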;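 further: 0% = tunicamycin plus vehicle and 100% = wells without tunicamycin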
CHOP confirm – confirmation of CHOP induction inhibitors | shares compounds with CHOP inh | CHO-CHOP promoter luciferase reporter, tunicamycin-induced, luminescence | inhibition, % at 10 µM | hit rate 45% among 2,100;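 active means mean of three repeat readings of reporter signal inhibition above a set limit, cut at about 70% in these data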;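 further: 0% = tunicamycin plus vehicle and 100% = wells lacking tunicamycin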
Active calls of the source: *; i = inactive; . = not tested or not shown.

SMILES	UPR XBP1 act	UCH37 DUB inh	CTSL1 counter	UPR CHOP act	CHOP inh	CHOP confirm
Cc1ccc(-c2csc3nc4c5ccccc5c(NCCCN(C)C)nn4c(=O)c23)cc1	12.6	i	-1.3	1.9	101.5*	-305.2
CCN(CC)CC(O)Cn1c2ccccc2c2ccccc21 (stereo unspecified)	-0.9	7.2	-0.9	0.3	-17.2	.
O=C(CNC(=O)c1ccc(Cl)cc1)N/N=C/C=C/c1ccccc1	1.1	.	2.8	-0.5	99.0*	20.1
CC(C)NC(=O)NC(=O)CSc1nnc(COc2ccccc2F)n1C(C)C1CC2CCC1C2 (stereo unspecified)	9.8	-0.3	1.3	6.0	105.8*	38.2
O=C(c1ccc(COc2ccc(Br)cc2)o1)N1N=C(C(F)F)CC1(O)C(F)F (stereo unspecified)	-1.4	2.8	-0.9	-0.6	108.0*	21.4
CCOc1cc(CNc2ccc(O)cc2)ccc1OCc1ccc(Cl)cc1Cl	-7.1	.	-2.9	12.0	103.3*	111.6*
CC(=O)Oc1oc(-c2ccccc2)nc1C=Nc1ccccn1	.	4.2	.	.	.	.
c1ccc2c(-c3c[nH]c4ccccc34)c3ccccc3nc2c1	1.0	-75.2	6.4	-1.2	98.3*	-17.5
CC(=O)NN=C(C)CC(=O)Nc1cccc(C(F)(F)F)c1	.	2.9	.	.	.	.
CCN(CC)S(=O)(=O)c1ccc(C(=O)/C=C/c2ccc(-c3ccc([N+](=O)[O-])cc3)o2)cc1	3.7	8.3	-1.9	2.2	-14.2	.
CC(=NNC(N)=O)C1CC(Cc2ccccc2)C(=O)O1 (stereo unspecified)	.	-0.4	.	.	.	.
CCC(=O)NN=C(C)CC(=O)Nc1ccccc1-c1ccccc1	.	4.2	.	.	.	.
CC(=O)ON=C(c1nonc1N)N(C)C	.	3.3	.	.	.	.
Cc1n[nH]c(=S)n1N=Cc1c(O)ccc2ccccc12	.	0.0	.	.	.	.
CCOC(=O)C(NC(=O)Nc1cccc(C)n1)(OCC(F)(F)F)C(F)(F)F (stereo unspecified)	2.5	0.3	-4.2	0.2	106.0*	94.8*
FC(F)(F)c1cccc(Sc2nc(-c3ccccc3)nnc2C(F)(F)F)c1	-10.6	2.4	-0.5	-6.0	108.5*	108.7*
CCCCC1=CC2=C(c3ccco3)C(=O)C(C)(OC(=O)c3ccc(OC)cc3)C(=O)C2=CN1Cc1ccccc1 (stereo unspecified)	-2.3	3.9	8.3	-0.5	105.0*	73.4*
CCc1ccc(C2NC(=S)NC3=C2C(=O)N(c2ccccc2OC)C(c2ccc(CC)cc2)N3)cc1 (stereo unspecified)	4.9	-4.7	0.8	3.2	45.3	.
Nc1nc(SCC(=O)N2N=C3/C(=C/c4ccco4)CCCC3C2c2ccco2)n[nH]1 (stereo unspecified)	-3.5	-1.0	2.2	2.4	46.6	.
Cc1ccc2[nH]c3c(c2c1)CN(C(=O)CN1CCN(c2cccc(C)c2C)CC1)CC3	-5.3	0.3	3.9	-0.5	102.5*	112.3*
CC(=O)Nc1sc(N/N=C\c2ccccc2Cl)nc1-c1cccs1	3.6	.	6.4	4.7	102.8*	3.0
O=[N+]([O-])c1ccc(O)c(/C=N/Nc2ccccc2Cl)c1	2.0	.	7.5	1.8	96.1*	125.1*
Cc1cc(C)cc(C(=O)NN=Cc2ccoc2)c1	.	3.6	.	.	.	.
CSc1nc2ccccc2n1Cc1cccc(F)c1	4.0	2.5	-2.9	1.8	-0.2	.
Oc1ccccc1-c1nc(NCc2ccco2)c2ccccc2n1	3.8	1.2	0.7	1.8	33.4	.
SMILES	UPR XBP1 act	UCH37 DUB inh	CTSL1 counter	UPR CHOP act	CHOP inh	CHOP confirm
O=C(COc1ccc(Cl)cc1)Nc1ccccc1C(=O)NCc1ccco1	4.4	4.7	4.3	5.8	97.0*	-8.0
CCc1nnc(NC(=O)CSc2ccc(-c3nc4ccc(C)cc4[nH]3)cn2)s1	1.9	-59.8	-1.6	1.3	99.6*	1.3
COc1cc(CNCc2ccccn2)ccc1OCc1ccc(Cl)cc1Cl	-2.3	5.4	3.8	-3.0	98.1*	106.1*
[O-][n+]1c2c(nn1-c1ccccc1)C(=NO)CCC2	.	0.6	.	.	.	.
CCOc1ccc(C=NNC(=O)c2ccccc2C)cc1CN1CC2CC(C1)c1cccc(=O)n1C2 (stereo unspecified)	.	4.4	.	.	.	.
N#C/C(=C/c1ccc(N2CCCCCC2)o1)c1cccc(F)c1	2.5	7.9	5.0	12.5	104.0*	27.5

Source: PubChem BioAssay (several laboratories)
